pIC50: −log10 of the molar value. The source made the active and inactive calls. No cut-off for these calls is given here.

Drawing on ChEMBL document CHEMBL1142958, “Carboxylated, heteroaryl-substituted chalcones as inhibitors of vascular cell adhesion molecule-1 expression for use in chronic inflammatory diseases” (J Med Chem, 2007), this text covers IC50, Activity and concentration for 28 molecules.

Data set [1] can be described thus: Inhibition of TNF-alpha-induced VCAM1 expression in HPAECs. Type of data set: functional, Homo sapiens. Put shortly:
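Cells were seeded to reach 90–95% confluency the next day. They were stimulated with TNF-α (1 ng/mL) ± compound (final DMSO 0.25%) for about 16 h and scored visually for toxicity. Cell-surface VCAM-1 was measured by anti-VCAM-1 (0.25 µg/mL, 30 min, 37 °C), then HRP anti-mouse IgG and TMB, read at OD 450 nm. IC50 is relative to the TNF-only response; mean of ≥3 determinations.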

Data set [2] concerns Mus musculus. In words: Inhibition of airway eosinophilia in BALF in sc dosed ovalbumin-sensitized/challenged Balb/C mouse model of allergic airway inflammation after 14 days. Type of data set: functional, organism-based. Put shortly:
(§1)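 Male Balb/C mice, 5–6 weeks old, were sensitized i.p. with ovalbumin (8 µg) emulsified in aluminum hydroxide (1 mg) per mouse. They were then dosed s.c. in 2% Cremophor at 150, 100 or 50 mg/kg bid on days 11–13 and once on day 14. On day 14 lungs were lavaged (DMEM/F-12 + 5% FBS). Eosinophils were expressed as % of ≥300 Diff Quik-stained cytospin cells. Dexamethasone 3 mg/kg i.p. served as positive control.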

The test system of data set [3] is Mus musculus. The data set is described as follows: Reduction of eosinophil level in BALF in ovalbumin-sensitized/challenged Balb/C mouse model of allergic airway inflammation at 100 mg/kg, po after 14 days. It is filed as functional. The arrangement: scale not given: the % may be the effect or the level left.
Data set [4] concerns Mus musculus. The data set is described as follows: Reduction of eosinophil level in BALF in ovalbumin-sensitized/challenged Balb/C mouse model of allergic airway inflammation at 150 mg/kg, sc after 14 days. Type of data set: functional. Also noted: scale not given: the % may be the effect or the level left. The note with it: route subcutaneous. Put shortly:
as §1

Data set [5] in a line: Plasma concentration in ovalbumin-sensitized/challenged Balb/C mouse model of allergic airway inflammation at 50 mg/kg, sc after 14 days. The arrangement: dose 50 mg/kg, route subcutaneous. It is filed as ADME, organism-based. In outline:
(§2)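 Ovalbumin/alum-sensitized male Balb/C mice received s.c. doses in 2% Cremophor, bid on days 11–13 and once on day 14. Blood for plasma drug level was collected at euthanasia on day 14, 2–3 h after the final dose.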

Data set [6] relates to Mus musculus. The data set is described as follows: Reduction of eosinophil level in BALF in ovalbumin-sensitized/challenged Balb/C mouse model of allergic airway inflammation at 50 mg/kg, sc after 14 days. Type of data set: functional. The arrangement: scale not given: the % may be the effect or the level left. The note with it: route subcutaneous. In outline:
as §1

A short description of data set [7]: Plasma concentration in ovalbumin-sensitized/challenged Balb/C mouse model of allergic airway inflammation at 100 mg/kg, sc after 14 days. Type of data set: ADME, organism-based. Also noted: dose 100 mg/kg, route subcutaneous. In outline:
as §2

A short description of data set [8]: Plasma concentration in ovalbumin-sensitized/challenged Balb/C mouse model of allergic airway inflammation at 150 mg/kg, sc after 14 days. It is filed as ADME, organism-based. The arrangement: dose 150 mg/kg, route subcutaneous. In outline:
as §2

The species named for data set [9] is Homo sapiens. In words: Inhibition of TNF-alpha-induced E-selectin expression in HPAECs. It is filed as functional.
Data set [10] is filed under the species Homo sapiens. The data set is described as follows: Inhibition of TNF-alpha-induced MCP1 expression in HPAECs. Type of data set: functional.
Another data set deals with PBMC. In words: Inhibition of LPS-induced IL1-beta secretion in HPBMCs at 5 uM. It is filed as functional, cell-based. The note with it: Homo sapiens.
The species entered for data set [11] is Rattus norvegicus. The data set is described as follows: Inhibition of paw swelling in rat adjuvant arthritis model. Type of data set: functional, organism-based.
The species named for data set [12] is Rattus norvegicus. The data set is described as follows: Inhibition of splenomegaly in rat adjuvant arthritis model. Type of data set: functional, organism-based.
The subject of data set [13] is Mus musculus. In words: Inhibition of tissue eosinophilia in sc dosed ovalbumin-sensitized/challenged Balb/C mouse model of allergic asthma after 14 days. Type of data set: functional, organism-based.
For data set [14], the system named is Mus musculus. The data set is described as follows: Activity in sc dosed ovalbumin-sensitized/challenged Balb/C mouse model of allergic asthma by measuring reduced IgE levels after 14 days. Type of data set: functional, organism-based.
For data set [15], the system named is Mus musculus. In words: Activity in sc dosed ovalbumin-sensitized/challenged Balb/C mouse model of allergic asthma assessed as reduction of elevated lung mRNA levels of Th2 cytokines after 14 days. It is filed as functional, organism-based.
Data set [16] deals with Mus musculus. In words: Reduction of airway hyperresponsiveness in sc dosed ovalbumin-sensitized/challenged Balb/C mouse model of allergic asthma after 14 days. It is filed as functional, organism-based.

The pIC50 is the negative decadic logarithm of the IC50, by convention in mol/L. In turn, `COc1cc(OC)c(-c2cccs2)cc1/C=C/C(=O)c1ccc(C(=O)O)cc1` had a pIC50 in data set [1] of 5.42.

Take `COc1cc(OC)c(-c2cc3ccccc3s2)cc1/C=C/C(=O)c1ccc(C(N)=O)cc1`: the pIC50 in data set [1] is 6.70.

Consider `CONC(=O)c1ccc(C(=O)/C=C/c2cc(-c3cc4ccccc4s3)c(OC)cc2OC)cc1`, for which the pIC50 in data set [1] is 6.30.

The molecule `COc1cc(OCCCN2CCOCC2)c(/C=C/C(=O)c2ccc(C(=O)O)cc2)cc1-c1cccs1` had a negative-log IC50 (pIC50) in [1] of 6.05.

As for `COc1cc(OCCN2CCOCC2)c(/C=C/C(=O)c2ccc(C(=O)O)cc2)cc1-c1cccs1`, the pIC50 in data set [1] was 6.10.

`COc1cc(OC)c(-c2cc3ccccc3o2)cc1/C=C/C(=O)c1ccc(C(=O)O)cc1` showed a pIC50 in [1] of 6.52.

`COc1cc(OCC(CO)CO)c(/C=C/C(=O)c2ccc(C(=O)O)cc2)cc1-c1cccs1` had a pIC50 in [1] of 4.68.

As for `COCCOCCOc1cc(OC)c(-c2cccs2)cc1/C=C/C(=O)c1ccc(C(=O)O)cc1`, in [1], the pIC50 was 5.89.

As for `COc1cc(OCC(=O)N2CCOCC2)c(/C=C/C(=O)c2ccc(C(=O)O)cc2)cc1-c1cccs1`, in data set [1], the pIC50 is 5.22.

For the molecule `COc1cc(OC)c(-c2csc(C)n2)cc1/C=C/C(=O)c1ccc(C(=O)O)cc1`, the pIC50 in data set [1] was 5.60.

In data set [1], `COc1cc(OC)c(-c2cccs2)cc1/C=C/C(=O)c1cccc(C(=O)O)c1` had a pIC50 of 5.38.

`CCOC(=O)c1ccc(C(=O)/C=C/c2cc(-c3cc4ccccc4s3)c(OC)cc2OC)cc1` gave a pIC50 in [1] of 5.51.

In data set [1], `COc1cc(OC)c(-c2cccs2)cc1/C=C/C(=O)c1ccccc1C(=O)O` showed a pIC50 of 5.07.

As to `COc1cc(OC)c(-c2cc3ccccc3s2)cc1/C=C/C(=O)c1ccc(C(=O)NC(=O)C(C)C)cc1`, the pIC50 in [1] is 5.77.

Turning to `COc1cc(OCC(CO)CO)c(-c2cccs2)cc1/C=C/C(=O)c1ccc(C(=O)O)cc1`, the pIC50 in data set [1] is 4.39.

In the case of `CCc1cc(/C=C/C(=O)c2ccc(C(=O)O)cc2)c(OC)cc1OC`, the pIC50 in data set [1] is 4.66.

`COCCOCCOCCOc1cc(OC)c(-c2cccs2)cc1/C=C/C(=O)c1ccc(C(=O)O)cc1` showed a pIC50 in data set [1] of 5.40.

As for `COc1cc(OC)c(-c2cc3ccccc3s2)cc1/C=C/C(=O)c1ccc(C(=O)NC(C)=O)cc1`, the pIC50 in data set [1] was 6.10.

`COc1ccc(-c2cccs2)cc1/C=C/C(=O)c1ccc(C(=O)O)cc1` had a pIC50 in [1] of 5.51.

Consider `CCOc1cc(OC)c(/C=C/C(=O)c2ccc(C(=O)O)cc2)cc1-c1cccs1`, for which the pIC50 in data set [1] was 5.31.

Regarding `COCCOCCOc1cc(OC)c(/C=C/C(=O)c2ccc(C(=O)O)cc2)cc1-c1cccs1`, in [1], the pIC50 is 5.19.

Take `COc1cc(OC)c(-c2cc3ccccc3s2)cc1/C=C/C(=O)c1ccc(C(=O)NCCN2CCOCC2)cc1`: the pIC50 in data set [1] is 6.10.

In [1], `COc1cc(OC)c(-c2nc3ccccc3[nH]2)cc1/C=C/C(=O)c1ccc(C(=O)O)cc1` gave a pIC50 of 5.36.

`COc1cc(OC)c(-c2ccsc2)cc1/C=C/C(=O)c1ccc(C(=O)O)cc1` had a pIC50 in data set [1] of 5.68.

Molecule `COc1cc(OC)c(-c2cc3ccccc3[nH]2)cc1/C=C/C(=O)c1ccc(C(=O)O)cc1` showed a pIC50 in [1] of 6.05. Besides, the Activity entry in the data set on Mus musculus [2] is “Dose-dependent effect”; in the data set on Mus musculus [3], 43%; with Mus musculus [4], 81%; in the data set with Mus musculus [6], 55%. In addition, the concentration at 336 h in data set [5] was 10 µM; in data set [7], 14 µM; in [8] it was 19 µM.

Consider `COc1cc(OC)c(-c2cc3ccccc3n2C(=O)OC(C)(C)C)cc1/C=C/C(=O)c1ccc(C(=O)O)cc1`, for which the pIC50 in [1] is 5.92.

`COc1cc(OC)c(-c2cc3ccccc3s2)cc1/C=C/C(=O)c1ccc(C(=O)O)cc1` had a pIC50 in data set [1] of 6.22. The outcome in the data set filed under Homo sapiens [9], in the data set filed under Homo sapiens [10], with PBMC, in the data set on Mus musculus [14], in the data set with Mus musculus [15] and in the data set on Mus musculus [16] was Active. The Activity result in the data set with Mus musculus [2], in the data set filed under Rattus norvegicus [11], in the data set listed under Rattus norvegicus [12] and with Mus musculus [13] was “Dose-dependent effect” each time.

`COc1cc(OC)c(-c2ccc(C)s2)cc1/C=C/C(=O)c1ccc(C(=O)O)cc1` showed a pIC50 in [1] of 6.00.
